Published values collected from several papers.
Lines come from different studies, so protocols differ.
CDK4 with cyclin D1: Cyclin-dependent kinase 4, with cyclin D1 (CDK4, Homo sapiens, UniProt P11802)
CDK4 with cyclin D3: Cyclin-dependent kinase 4, with cyclin D3 (CDK4, Homo sapiens, UniProt P11802)
CDK4: Cyclin-dependent kinase 4 (CDK4, Homo sapiens, UniProt P11802)

SMILES | target | read-out | action | method | concentration | quantity | result
O=C(Nc1cnn(-c2csc(C(=O)NC3COC3)c2)c1)Nc1ccccc1Cl | CDK4 with cyclin D1 | enzyme activity | inhibitor |  | 5 µM | remaining activity | 92.2%
O=C1NC(=O)c2cc(Nc3ccc(F)cc3)c(Nc3ccc(F)cc3)cc21 | CDK4 with cyclin D3 | cell-free assay |  |  | 0.5 µM | remaining signal | 99%
CC(C)(O)[C@H]1CC[C@H](Nc2ccc3ncc(-c4cccc(C(F)(F)F)c4)n3n2)CC1 | CDK4 with cyclin D1 | enzyme activity | inhibitor |  | 1 µM | remaining activity | 90.5%
CC(C)(C)c1nc(-c2cccc(NS(=O)(=O)c3c(F)cccc3F)c2F)c(-c2ccnc(N)n2)s1 | CDK4 with cyclin D3 | enzyme activity | inhibitor | radiometric | 1 µM | remaining activity | 119%
O=C(c1ccc(F)cc1)[C@H]1Cc2c(cc([N+](=O)[O-])cc2[N+](=O)[O-])[C@@H](O)[C@@]12C(=O)Nc1ccccc12 | CDK4 | cell-free assay | inhibitor | TR-FRET | 1 µM | inhibition | 48.2%
CN1CC(Oc2cnc(C#N)cc2-c2ccn3nc(NC(=O)C4CC4)cc3c2)C1 | CDK4 with cyclin D3 | enzyme activity | inhibitor |  | 1 µM | inhibition | -9%
Nc1ncnc2occ(-c3ccc(NC(=O)Nc4cc(C(F)(F)F)ccc4F)cc3)c12 | CDK4 with cyclin D3 | cell-free assay | inhibitor |  | 20 µM | remaining signal | 51%
O=C(c1ccc(Br)cc1)[C@H]1Cc2c(cc([N+](=O)[O-])cc2[N+](=O)[O-])[C@@H](O)[C@@]12C(=O)Nc1ccccc12 | CDK4 | cell-free assay | inhibitor | TR-FRET | 1 µM | inhibition | 29.5%
COc1ccc2cc(OCC3(C(=O)O)CN(C(=O)c4ccc(F)cc4)C3)ccc2c1 | CDK4 with cyclin D3 | cell-free assay |  | competition with immobilised ligand | 1 µM | remaining binding | 100%
F[C@@H]1CCN(c2nccc(-c3cnn4ncccc34)n2)C1 | CDK4 with cyclin D1 | binding |  |  | 1 µM | remaining binding | 100%
O=C(Nc1cnc(Oc2ccc(F)cc2)nc1)N1CCc2ncccc2[C@@H]1c1ccc(F)cc1 | CDK4 with cyclin D1 | cell-free assay |  | competition with immobilised ligand | 1 µM | remaining binding | 100%
CN(CCCC(F)(F)F)c1nccc(-c2cnn3ncccc23)n1 | CDK4 | binding |  |  | 1 µM | remaining binding | 100%
O=C(c1ccccc1)[C@H]1Cc2c(cc([N+](=O)[O-])cc2[N+](=O)[O-])[C@H](O)[C@]12C(=O)Nc1ccccc12 | CDK4 | cell-free assay | inhibitor | TR-FRET | 1 µM | inhibition | 30.8%
CCN(CC)CCNC(=O)c1c(C)[nH]c(/C=C2\C(=O)Nc3ccc(F)cc32)c1C | CDK4 with cyclin D3 | cell-free assay |  |  | 0.5 µM | remaining signal | 93%
COc1cccc(CNC(=O)c2nc3scc(COCc4ccc(C(=O)O)cc4)c3c(=O)[nH]2)c1 | CDK4 with cyclin D3 | cell-free assay |  | competition with immobilised ligand | 1 µM | remaining binding | 91.1%
N#CCCc1ccc2c(c1)-c1[nH]c3ccc([N+](=O)[O-])cc3c1CC(=O)N2 | CDK4 with cyclin D3 | cell-free assay |  |  | 0.5 µM | remaining signal | 25.9%
CN(C)c1nccc(-c2cnc3ncccn23)n1 | CDK4 | binding |  |  | 1 µM | remaining binding | 71%
COc1ccc(OC)c2c(=S)c3ccccc3[nH]c12 | CDK4 with cyclin D3 | cell-free assay |  |  | 0.5 µM | remaining signal | 95.5%
COc1cc(-c2cn(C3CCc4c(F)cccc4N(CC(F)(F)F)C3=O)nn2)ccc1-n1cnc(C)c1 (stereo not drawn) | CDK4 with cyclin D3 | cell-free assay |  | competition with immobilised ligand | 1 µM | remaining binding | 100%
COc1ccc(C(=O)[C@H]2Cc3c(cc([N+](=O)[O-])cc3[N+](=O)[O-])[C@@H](O)[C@@]23C(=O)Nc2ccccc23)cc1 | CDK4 | cell-free assay | inhibitor | TR-FRET | 1 µM | inhibition | 39.3%

SMILES | target | read-out | action | method | concentration | quantity | result
CCOCCn1cc(C(=O)Nc2ccc(-n3nc(-c4cccnc4)cc3C(F)(F)F)cn2)ccc1=O | CDK4 | cell-free assay |  | competition with immobilised ligand | 1 µM | remaining binding | 87%
Cc1cnc(NC2CCOCC2)nc1-n1cnc(C(=O)NC(CN)c2cc(F)cc(Cl)c2)c1 (stereo not drawn) | CDK4 with cyclin D3 | enzyme activity | inhibitor | radiometric | 1 µM | remaining activity | 6%
CCC(=N\O)/C(C)=C/c1ccc(F)cc1 | CDK4 with cyclin D3 | cell-free assay |  | competition with immobilised ligand | 1 µM | remaining binding | 74%
O=C(c1ccc(Cl)c(Cl)c1)[C@H]1Cc2c(cc([N+](=O)[O-])cc2[N+](=O)[O-])[C@H](O)[C@]12C(=O)Nc1ccccc12 | CDK4 | cell-free assay | inhibitor | TR-FRET | 1 µM | inhibition | 18.5%
COc1ccnn2ncc(-c3ccnc(N(C)C)n3)c12 | CDK4 with cyclin D3 | binding |  |  | 1 µM | remaining binding | 69%
O=C1Nc2ccc(Cl)cc2C1=Cc1cc(Cl)c(O)c(Cl)c1 | CDK4 with cyclin D1 | cell-free assay |  |  | 0.5 µM | remaining signal | 94.7%
CC1CCCN1c1nccc(-c2cnn3ncccc23)n1 (stereo not drawn) | CDK4 | binding |  |  | 1 µM | remaining binding | 100%
O=C(c1ccccc1F)[C@H]1Cc2c(cc([N+](=O)[O-])cc2[N+](=O)[O-])[C@H](O)[C@]12C(=O)Nc1ccccc12 | CDK4 | cell-free assay | inhibitor | TR-FRET | 1 µM | inhibition | 29.3%
Cc1sc(C(=O)NC2COC2)cc1-n1cc(NC(=O)Nc2c(F)cccc2Cl)cn1 | CDK4 with cyclin D3 | enzyme activity | inhibitor |  | 10 µM | remaining activity | 96.5%
Oc1cccc(-c2nc(N3CCOCC3)c3oc4ncccc4c3n2)c1 | CDK4 with cyclin D1 | cell-free assay |  |  | 0.5 µM | remaining signal | 102%
Cc1c(NC(=O)c2cc(C(N)=O)nc3cc(F)ccc23)c(C(F)(F)F)nn1Cc1ccc(C#N)cc1 | CDK4 with cyclin D3 | cell-free assay |  | competition with immobilised ligand | 1 µM | remaining binding | 81%
C[C@@H]1CCN(C(=O)CC#N)C[C@@H]1N(C)c1ncnc2[nH]ccc12 | CDK4 with cyclin D3 | cell-free assay | inhibitor |  | 0.5 µM | remaining signal | 99.9%
CC(C)(C)c1nc2c(s1)c1nc(N)ncc1c1ccc(NS(=O)(=O)c3c(F)cccc3F)c(F)c12 | CDK4 with cyclin D3 | enzyme activity | inhibitor | radiometric | 1 µM | remaining activity | 100%
C[C@@H]1CCN(c2nccc(-c3cnn4ncccc34)n2)C1 | CDK4 with cyclin D3 | binding |  |  | 1 µM | remaining binding | 76%
COc1cc(Cl)c(C(=O)N[C@@H](CN[C@H]2CC[C@@H](N)CC2)Cc2ccc(C#N)cc2)cc1-c1ccc(CN[C@H](C)c2ccc(C)cc2)o1 | CDK4 with cyclin D3 | enzyme activity | inhibitor |  | 1 µM | remaining activity | 103%
CN(C)c1nccc(-c2cnn3ncccc23)n1 | CDK4 with cyclin D1 | binding |  |  | 1 µM | remaining binding | 100%
O=C(Nc1cnn(-c2csc(C(=O)NC3COC3)c2)c1)Nc1c(F)cccc1Cl | CDK4 with cyclin D3 | enzyme activity | inhibitor |  | 5 µM | remaining activity | 79.4%
COc1cc2c(cc1OC)-c1[nH]nc(Nc3cccc(F)c3)c1C2 | CDK4 with cyclin D1 | cell-free assay |  |  | 0.5 µM | remaining signal | 93.9%
Cc1nccc(COC(=O)N2C[C@@H]3[C@@H](CNC(=O)c4ccc5[nH]nnc5c4)[C@@H]3C2)n1 | CDK4 with cyclin D1 | cell-free assay |  | competition with immobilised ligand | 1 µM | remaining binding | 90%
